Consider eight molecules from ChEMBL document CHEMBL1909547, “Discovery of spiropiperidine-based potent and selective Orexin-2 receptor antagonists” (Bioorg Med Chem Lett, 2011).

In brackets after ≈: the same amount, converted by molar mass.

Data set [1] is described as follows: Lipophilicity, log D of the compound. In kind it is physicochemical. As to conditions: octanol/water.
Data set [2] is described as follows: Solubility of the compound in stomach simulated fluid JP1. The format is physicochemical. Summed up: (§1)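 Solubility was measured in the Japanese Pharmacopoeia dissolution fluids. JP1 is the first fluid, an acidic stomach-simulating solution. JP2 is the second fluid, a buffer that mimics intestinal pH.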
Data set [3] is described as follows: Solubility of the compound in intestine simulated fluid JP2. In kind it is physicochemical. In a few lines: as §1
Data set [4] has as its target T1, Orexin/Hypocretin receptor type 1 (Homo sapiens, UniProt O43613).
T1 sequence (O43613 whole entry): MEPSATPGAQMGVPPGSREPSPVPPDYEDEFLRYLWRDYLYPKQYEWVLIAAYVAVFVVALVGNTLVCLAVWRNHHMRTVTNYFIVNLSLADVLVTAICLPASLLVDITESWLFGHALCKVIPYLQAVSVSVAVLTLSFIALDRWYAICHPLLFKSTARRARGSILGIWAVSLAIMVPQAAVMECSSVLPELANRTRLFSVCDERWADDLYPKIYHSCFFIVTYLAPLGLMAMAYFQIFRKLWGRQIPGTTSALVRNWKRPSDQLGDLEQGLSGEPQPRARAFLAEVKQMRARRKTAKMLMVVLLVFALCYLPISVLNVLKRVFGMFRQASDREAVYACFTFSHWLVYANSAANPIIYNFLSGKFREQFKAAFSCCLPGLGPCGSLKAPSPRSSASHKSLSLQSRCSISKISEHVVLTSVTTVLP
As to the kind of experiment: Antagonist activity at OX1R expressed in dihydrofolate reductase deficient CHO cells assessed as inhibition of orexin A-induced intracellular calcium mobilization by FLIPR assay. The format is functional, cell-based. In general terms: Calcium flux is commonly read through the fluorescence of an indicator in the cells.

A short description of data set [5]: Selectivity ratio of IC50 for OX1R to IC50 for OX2R.
Data set [6] deals with T2, Orexin receptor type 2 (Homo sapiens, UniProt O43614).
T2 sequence (O43614 whole entry): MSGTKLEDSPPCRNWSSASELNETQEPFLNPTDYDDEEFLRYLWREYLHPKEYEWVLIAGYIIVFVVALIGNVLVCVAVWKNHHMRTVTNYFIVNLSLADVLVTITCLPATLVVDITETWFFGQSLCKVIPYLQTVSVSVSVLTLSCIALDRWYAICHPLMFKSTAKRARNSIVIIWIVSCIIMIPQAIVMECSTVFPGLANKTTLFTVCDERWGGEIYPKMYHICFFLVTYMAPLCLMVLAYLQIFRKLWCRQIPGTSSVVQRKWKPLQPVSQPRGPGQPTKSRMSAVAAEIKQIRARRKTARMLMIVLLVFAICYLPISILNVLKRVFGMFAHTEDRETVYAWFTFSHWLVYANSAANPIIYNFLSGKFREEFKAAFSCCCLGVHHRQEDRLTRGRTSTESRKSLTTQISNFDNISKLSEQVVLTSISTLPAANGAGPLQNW
In words: Antagonist activity at OX2R expressed in dihydrofolate reductase deficient CHO cells assessed as inhibition of orexin A-induced intracellular calcium mobilization by FLIPR assay. The format is functional, cell-based.

For `COc1ccc(S(=O)(=O)N2CCOC23CCN(C(=O)Nc2ccccc2)CC3F)cc1` (racemic), the logD (usually the decadic logarithm of the distribution of all forms, ionised or not, between an organic phase and buffer at a given pH) in data set [1] was determined as 1.63. Further, the solubility (as a rule, the dissolved amount per volume that the medium holds) in data set [2] was 490 µg/mL (≈ 1.09 mM); in data set [3] it was 580 µg/mL (≈ 1.29 mM). Besides, the IC50 (commonly the midpoint of a concentration-inhibition curve) in data set [4] amounted to 1.6 µM; in data set [6], 0.087 µM. For the same molecule, in data set [5], the Ratio IC50 was found to be 18.

In the case of `O=C(Nc1ccccc1)N1CCC2(OCCN2S(=O)(=O)c2ccccc2)[C@@H](F)C1` (mixture of isomers), the logD in data set [1] amounted to 1.5. The values for the solubility in data set [2] and in data set [3] were 8500 µg/mL and 12000 µg/mL, respectively. For the same molecule, the IC50 in data set [4] came out at 2.5 µM; in data set [6], 0.22 µM. The Ratio IC50 in data set [5] amounted to 11.

With `COc1ccc(S(=O)(=O)N2CCOC23CCN(C(=O)Nc2ccccc2)CC3F)cc1OC` (stereo not given), the logD in data set [1] came out at 1.35. Moreover, the solubility is 5900 µg/mL (≈ 12.3 mM) in data set [2] and 4500 µg/mL (≈ 9.38 mM) in data set [3]. Moreover, the IC50 in data set [4] came to 1.5 µM; in data set [6] it was 0.0033 µM. Moreover, the Ratio IC50 in data set [5] worked out at 450.

`O=C(Nc1ccccc1)N1CCC2(OCCN2S(=O)(=O)c2ccccc2)[C@H](F)C1` (mixture of isomers) came in with a log distribution coefficient (logD) in data set [1] of 2.04. Also, the solubility was 45000 µg/mL in data set [2] and 34000 µg/mL in data set [3]. In addition, the IC50 in data set [4] came out at 0.28 µM; in data set [6], 0.17 µM. Also, the Ratio IC50 in data set [5] is 1.6.

Regarding `O=C(Nc1ccccc1)N1CCC2(CC1)OCCN2S(=O)(=O)c1ccccc1`, the logD in data set [1] stood at 1.82. For the same molecule, the solubility in data set [2] was below 70 µg/mL; in data set [3], 1700 µg/mL (≈ 4.23 mM). Further, the concentration for half-maximal inhibition (IC50) in data set [4] is 6.3 µM; in data set [6], 0.71 µM. The Ratio IC50 in data set [5] was 8.9.

`COc1cccc(S(=O)(=O)N2CCOC23CCN(C(=O)Nc2ccccc2)CC3F)c1` (racemic) gave a logD in data set [1] of 1.75. The solubility in data set [2] is 2100 µg/mL (≈ 4.67 mM); in data set [3], 2400 µg/mL (≈ 5.34 mM). The IC50 stood at 2.3 µM in data set [4] and 0.13 µM in data set [6]. In addition, in data set [5], the Ratio IC50 stood at 18.

Take `O=S(=O)(c1ccccc1)N1CCOC12CCN(c1cnc3ccccc3n1)CC2`: the IC50 came to 1.6 µM in data set [4] and 0.23 µM in data set [6]. Besides, in data set [5], the Ratio IC50 is 7.

Consider `O=C(Nc1ccccc1)N1CCC2(OCCN2S(=O)(=O)c2ccccc2)C(F)(F)C1` (racemic), for which, in data set [1], the logD was 1.93. In addition, the solubility was 21000 µg/mL (≈ 48 mM) in data set [2] and 18000 µg/mL (≈ 41.1 mM) in data set [3]. Further, the IC50 in data set [4] was above 10 µM; in data set [6] it was 1 µM. Further, in data set [5], the Ratio IC50 is above 10.
